# Test results taken from PMC4220649 (Blood Cancer Journal, 2014).
# Entries after “also recorded” stand apart in the source; their conditions may differ. Where two headings read alike, the source gives them in different places.
# Test system: patients with relapsed/refractory lymphoma
# Assay type: in vivo, human
# Conditions: for Drug-related AE: Skin/SC tissue disorders / Drug-related grade ⩾3 AE: Skin/SC tissue disorders: MedDRA SOC
# Outline: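 Open-label phase 1 in patients with relapsed/refractory lymphoma after ⩾2 prior therapies. Dosing started at one patient per level with doubling from 0.125 to 1.0 mg/m2, then followed a 3+3 schema up to 3.11 mg/m2. DLTs were assessed in cycle 1, and AEs were graded by NCI-CTCAE v3.0.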
smiles,measurement,setting,value
CC(C)C[C@H](NC(=O)CNC(=O)c1cc(Cl)ccc1Cl)B(O)O [ixazomib],DLTs in cycle 1,1.76 mg/m^2 cohort,one grade 4 neutropenia
same,DLTs in cycle 1,2.34 mg/m^2 cohort,DLTs occurred in one of six DLT-evaluable patients
same,DLTs in cycle 1,3.11 mg/m^2 cohort,two DLTs occurred in four DLT-evaluable patients
same,Patients who reported DLTs,"DLT-evaluable population, 28 patients",Four
same,MTD (maximum tolerated dose),"IV, days 1, 8 and 15 of 28-day cycles",2.34 mg/m^2
same,Drug-related AE: Skin/SC tissue disorders,"all doses, Total (n=30)",8 (27) n (%)
same,Drug-related grade ⩾3 AE: Skin/SC tissue disorders,"all doses, Total (n=30)",2 (7) n (%)
same,Drug-related AE: Skin/SC tissue disorders,dose 1.4 mg/m^2 (n=4),1 n
same,Drug-related grade ⩾3 AE: Skin/SC tissue disorders,dose 1.4 mg/m^2 (n=4),0 n
same,Drug-related AE: Skin/SC tissue disorders,dose 1.76 mg/m^2 (n=7),2 n
same,Drug-related grade ⩾3 AE: Skin/SC tissue disorders,dose 1.76 mg/m^2 (n=7),0 n
same,Drug-related AE: Skin/SC tissue disorders,dose 2.34 mg/m^2 (n=10),4 n
same,Drug-related grade ⩾3 AE: Skin/SC tissue disorders,dose 2.34 mg/m^2 (n=10),1 n
same,Drug-related AE: Skin/SC tissue disorders,dose 3.11 mg/m^2 (n=5),0 n
same,Drug-related grade ⩾3 AE: Skin/SC tissue disorders,dose 3.11 mg/m^2 (n=5),0 n
same,Drug-related AE: Skin/SC tissue disorders,dose 0.125–1.0 mg/m^2 (n=4),1 n
same,Drug-related grade ⩾3 AE: Skin/SC tissue disorders,dose 0.125–1.0 mg/m^2 (n=4),1 n
same,Patients with grade ⩾3 neutropenia who required growth factor support,all doses,2/6
same,Patients with grade ⩾3 thrombocytopenia who required platelet transfusions,all doses,0/4
same,Drug-related AE: Abdominal pain,"all doses, Total (n=30)",5 (17) n (%)
same,Drug-related AE: Any AE,"all doses, Total (n=30)",30 (100) n (%)
same,Drug-related AE: Arthralgia,"all doses, Total (n=30)",3 (10) n (%)
same,Drug-related AE: Chills,"all doses, Total (n=30)",4 (13) n (%)
same,Drug-related AE: Constipation,"all doses, Total (n=30)",3 (10) n (%)
same,Drug-related AE: Cough,"all doses, Total (n=30)",4 (13) n (%)
same,Drug-related AE: Decreased appetite,"all doses, Total (n=30)",6 (20) n (%)
same,Drug-related AE: Decreased platelet count,"all doses, Total (n=30)",3 (10) n (%)
same,Drug-related AE: Diarrhea,"all doses, Total (n=30)",10 (33) n (%)
same,Drug-related AE: Dysgeusia,"all doses, Total (n=30)",4 (13) n (%)
same,Drug-related AE: Fatigue,"all doses, Total (n=30)",13 (43) n (%)
same,Drug-related AE: Headache,"all doses, Total (n=30)",6 (20) n (%)
same,Drug-related AE: Hypokalemia,"all doses, Total (n=30)",4 (13) n (%)
same,Drug-related AE: Lymphopenia,"all doses, Total (n=30)",4 (13) n (%)
same,Drug-related AE: Nausea,"all doses, Total (n=30)",8 (27) n (%)
same,Drug-related AE: Neutropenia,"all doses, Total (n=30)",6 (20) n (%)
same,Drug-related AE: Oral herpes,"all doses, Total (n=30)",4 (13) n (%)
same,Drug-related AE: Pain in extremity,"all doses, Total (n=30)",3 (10) n (%)
same,Drug-related AE: Paresthesia,"all doses, Total (n=30)",3 (10) n (%)
same,Drug-related AE: Peripheral edema,"all doses, Total (n=30)",4 (13) n (%)
same,Drug-related AE: Pyrexia,"all doses, Total (n=30)",5 (17) n (%)
same,Drug-related AE: Thrombocytopenia,"all doses, Total (n=30)",8 (27) n (%)
same,Drug-related AE: Vomiting,"all doses, Total (n=30)",8 (27) n (%)
same,Drug-related grade ⩾3 AE: Any grade ⩾3 AE,"all doses, Total (n=30)",14 (47) n (%)
same,Drug-related grade ⩾3 AE: Dehydration,"all doses, Total (n=30)",2 (7) n (%)
same,Drug-related grade ⩾3 AE: Diarrhea,"all doses, Total (n=30)",3 (10) n (%)
same,Drug-related grade ⩾3 AE: Lymphopenia,"all doses, Total (n=30)",2 (7) n (%)
same,Drug-related grade ⩾3 AE: Neutropenia,"all doses, Total (n=30)",6 (20) n (%)
same,Drug-related grade ⩾3 AE: Thrombocytopenia,"all doses, Total (n=30)",4 (13) n (%)
same,"AEs of Skin and subcutaneous tissue disorders (MedDRA System Organ Class), patients","all doses, n=30",27%
same,"Drug-related AE: diarrhea, patients","all doses, n=30",33%
same,"Drug-related AE: fatigue, patients","all doses, n=30",43%
same,"Drug-related AE: nausea, patients","all doses, n=30",27%
same,"Drug-related AE: thrombocytopenia, patients","all doses, n=30",27%
same,"Drug-related AE: vomiting, patients","all doses, n=30",27%
same,"Drug-related grade ⩾3 AE: diarrhea, patients","all doses, n=30",10%
same,"Drug-related grade ⩾3 AE: neutropenia, patients","all doses, n=30",20%
same,"Drug-related grade ⩾3 AE: thrombocytopenia, patients","all doses, n=30",13%
same,"Drug-related rash, patients","all doses, n=30",17%
same,Grade ⩾3 PN,"all doses, n=30",no grade ⩾3 events were reported; also recorded: no patient had grade ⩾3 PN
same,Patients who experienced serious AEs,"all doses, n=30",Eight
same,Patients with drug-related grade ⩾3 AEs,"all doses, n=30",47%
same,Discontinuation of ixazomib due to AEs,"all doses, n=30, data cut-off 1 March 2013",10%
same,Patients with grade ⩾3 AEs,"all-cause, all doses, n=30",73%
same,Drug-related AE: Abdominal pain,dose 1.4 mg/m^2 (n=4),0 n
same,Drug-related AE: Any AE,dose 1.4 mg/m^2 (n=4),4 n
same,Drug-related AE: Arthralgia,dose 1.4 mg/m^2 (n=4),0 n
same,Drug-related AE: Chills,dose 1.4 mg/m^2 (n=4),0 n
same,Drug-related AE: Constipation,dose 1.4 mg/m^2 (n=4),0 n
same,Drug-related AE: Cough,dose 1.4 mg/m^2 (n=4),0 n
same,Drug-related AE: Decreased appetite,dose 1.4 mg/m^2 (n=4),1 n
same,Drug-related AE: Decreased platelet count,dose 1.4 mg/m^2 (n=4),0 n
same,Drug-related AE: Diarrhea,dose 1.4 mg/m^2 (n=4),0 n
same,Drug-related AE: Dysgeusia,dose 1.4 mg/m^2 (n=4),1 n
same,Drug-related AE: Fatigue,dose 1.4 mg/m^2 (n=4),2 n
same,Drug-related AE: Headache,dose 1.4 mg/m^2 (n=4),0 n
same,Drug-related AE: Hypokalemia,dose 1.4 mg/m^2 (n=4),0 n
same,Drug-related AE: Lymphopenia,dose 1.4 mg/m^2 (n=4),1 n
same,Drug-related AE: Nausea,dose 1.4 mg/m^2 (n=4),1 n
same,Drug-related AE: Neutropenia,dose 1.4 mg/m^2 (n=4),1 n
same,Drug-related AE: Oral herpes,dose 1.4 mg/m^2 (n=4),1 n
same,Drug-related AE: Pain in extremity,dose 1.4 mg/m^2 (n=4),0 n
same,Drug-related AE: Paresthesia,dose 1.4 mg/m^2 (n=4),1 n
same,Drug-related AE: Peripheral edema,dose 1.4 mg/m^2 (n=4),0 n
same,Drug-related AE: Pyrexia,dose 1.4 mg/m^2 (n=4),0 n
same,Drug-related AE: Thrombocytopenia,dose 1.4 mg/m^2 (n=4),2 n
same,Drug-related AE: Vomiting,dose 1.4 mg/m^2 (n=4),0 n
same,Drug-related grade ⩾3 AE: Any grade ⩾3 AE,dose 1.4 mg/m^2 (n=4),3 n
same,Drug-related grade ⩾3 AE: Dehydration,dose 1.4 mg/m^2 (n=4),0 n
same,Drug-related grade ⩾3 AE: Diarrhea,dose 1.4 mg/m^2 (n=4),0 n
same,Drug-related grade ⩾3 AE: Lymphopenia,dose 1.4 mg/m^2 (n=4),0 n
same,Drug-related grade ⩾3 AE: Neutropenia,dose 1.4 mg/m^2 (n=4),1 n
same,Drug-related grade ⩾3 AE: Thrombocytopenia,dose 1.4 mg/m^2 (n=4),1 n
same,Drug-related AE: Abdominal pain,dose 1.76 mg/m^2 (n=7),1 n
same,Drug-related AE: Any AE,dose 1.76 mg/m^2 (n=7),7 n
same,Drug-related AE: Arthralgia,dose 1.76 mg/m^2 (n=7),0 n
same,Drug-related AE: Chills,dose 1.76 mg/m^2 (n=7),2 n
same,Drug-related AE: Constipation,dose 1.76 mg/m^2 (n=7),0 n
same,Drug-related AE: Cough,dose 1.76 mg/m^2 (n=7),2 n
same,Drug-related AE: Decreased appetite,dose 1.76 mg/m^2 (n=7),1 n
same,Drug-related AE: Decreased platelet count,dose 1.76 mg/m^2 (n=7),1 n
same,Drug-related AE: Diarrhea,dose 1.76 mg/m^2 (n=7),3 n
same,Drug-related AE: Dysgeusia,dose 1.76 mg/m^2 (n=7),2 n
same,Drug-related AE: Fatigue,dose 1.76 mg/m^2 (n=7),4 n
same,Drug-related AE: Headache,dose 1.76 mg/m^2 (n=7),2 n
same,Drug-related AE: Hypokalemia,dose 1.76 mg/m^2 (n=7),1 n
same,Drug-related AE: Lymphopenia,dose 1.76 mg/m^2 (n=7),0 n
same,Drug-related AE: Nausea,dose 1.76 mg/m^2 (n=7),3 n
same,Drug-related AE: Neutropenia,dose 1.76 mg/m^2 (n=7),1 n
same,Drug-related AE: Oral herpes,dose 1.76 mg/m^2 (n=7),1 n
same,Drug-related AE: Pain in extremity,dose 1.76 mg/m^2 (n=7),0 n
